Among the data in ChEMBL document CHEMBL4706687, “Synthesis and Pharmacological Evaluation of Novel Non-nucleotide Purine Derivatives as P2X7 Antagonists for the Treatment of Neuroinflammation” (J Med Chem, 2021) are inhibition values, retold here.

Calls of active or inactive are those of the source. The calls are words filed in the database; no cut-off is given here.

Common to all, as to assay type: cell-based
The target of test [1] is T1, P2X purinoceptor 7 (Rattus norvegicus) (UniProt Q64663).
T1 sequence (whole entry): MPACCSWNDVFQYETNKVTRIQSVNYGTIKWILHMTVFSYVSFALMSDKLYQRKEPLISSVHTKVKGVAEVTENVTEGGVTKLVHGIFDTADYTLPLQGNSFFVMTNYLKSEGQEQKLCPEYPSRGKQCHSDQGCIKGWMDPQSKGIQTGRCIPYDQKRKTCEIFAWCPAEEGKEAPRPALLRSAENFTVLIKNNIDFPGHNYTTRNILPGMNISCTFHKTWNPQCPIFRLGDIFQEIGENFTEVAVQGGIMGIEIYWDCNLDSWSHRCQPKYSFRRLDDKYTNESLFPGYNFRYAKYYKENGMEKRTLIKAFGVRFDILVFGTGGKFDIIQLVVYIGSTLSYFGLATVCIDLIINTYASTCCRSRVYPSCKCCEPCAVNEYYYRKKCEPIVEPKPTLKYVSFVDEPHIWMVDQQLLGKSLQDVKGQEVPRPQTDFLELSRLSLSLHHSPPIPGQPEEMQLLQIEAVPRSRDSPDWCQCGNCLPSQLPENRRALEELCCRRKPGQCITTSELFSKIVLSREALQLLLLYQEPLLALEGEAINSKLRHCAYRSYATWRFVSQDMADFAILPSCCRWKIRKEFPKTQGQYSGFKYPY
In words: Antagonist activity at rat P2X7 receptor expressed in Xenopus laevis oocytes assessed as reduction in ATP-induced channel currents at 100 uM by TEVC electrophysiology assay relative to control. The following applies: Oocyte, filed as antagonist. A digest of the protocol:
(§1)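 Two-electrode voltage clamp at −70 mV in low divalent-cation solution, oocytes incubated 1–2 days at 16–18 °C after 50 nL cRNA injection: rP2X1 and rP2X4 at 0.5 mg/mL, rP2X2 0.1 mg/mL, rP2X7 25 μg/mL. ATP 10 μM for rP2X1 and rP2X2, 30 μM for rP2X4 and rP2X7. Compound applied 3 min without perfusion. Currents normalized to control; three oocytes from two frogs.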

Test [2] deals with T2, P2X purinoceptor 7 (Homo sapiens) (UniProt Q99572).
T2 sequence (whole entry): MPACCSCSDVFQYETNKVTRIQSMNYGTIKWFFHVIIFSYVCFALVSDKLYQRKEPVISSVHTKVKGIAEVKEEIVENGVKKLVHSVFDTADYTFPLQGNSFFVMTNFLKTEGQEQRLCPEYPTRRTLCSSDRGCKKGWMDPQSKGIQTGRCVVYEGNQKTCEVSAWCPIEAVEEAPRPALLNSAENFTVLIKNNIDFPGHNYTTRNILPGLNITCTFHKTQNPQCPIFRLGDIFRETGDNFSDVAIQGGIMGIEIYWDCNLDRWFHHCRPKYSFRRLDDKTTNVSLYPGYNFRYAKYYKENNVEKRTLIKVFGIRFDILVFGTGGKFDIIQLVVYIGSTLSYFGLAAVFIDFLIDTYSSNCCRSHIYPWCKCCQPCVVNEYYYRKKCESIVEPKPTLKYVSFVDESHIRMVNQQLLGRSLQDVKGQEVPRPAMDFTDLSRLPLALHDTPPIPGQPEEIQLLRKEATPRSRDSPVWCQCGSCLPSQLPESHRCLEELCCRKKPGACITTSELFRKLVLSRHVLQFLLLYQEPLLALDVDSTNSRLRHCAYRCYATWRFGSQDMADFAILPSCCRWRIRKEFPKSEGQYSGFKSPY
Briefly: Antagonist activity at human P2X7 receptor expressed in HEK293 cells assessed as reduction in benzoyl-ATP-induced YO-PRO-1 dye uptake at 10 uM pre-incubated for 20 mins before YO-PRO-1 addition and measured after 25 mins by fluorescence plate reader analysis relative to control. The following applies: filed as antagonist, time 45.0 min. The gist of the method:
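Stably transfected hP2X7-HEK293 cells, 48 h after seeding, in Mg²⁺-free Krebs-HEPES (0.2 mM CaCl₂, pH 7.4). Compound preincubation 20 min, then YO-PRO-1 2 μM, then BzATP 30 μM. Fluorescence at 485/520 nm read for 25 min. Each well normalized to Fmax (0.5% Triton X-100) and Fmin (2 M MnCl₂): F = (Fx − F0)/(Fmax − Fmin). Triplicates from three cultures. IC50 is the concentration halving BzATP-induced uptake.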

In test [3] the target is T3, P2X purinoceptor 4 (Rattus norvegicus) (UniProt P51577).
T3 sequence (whole entry): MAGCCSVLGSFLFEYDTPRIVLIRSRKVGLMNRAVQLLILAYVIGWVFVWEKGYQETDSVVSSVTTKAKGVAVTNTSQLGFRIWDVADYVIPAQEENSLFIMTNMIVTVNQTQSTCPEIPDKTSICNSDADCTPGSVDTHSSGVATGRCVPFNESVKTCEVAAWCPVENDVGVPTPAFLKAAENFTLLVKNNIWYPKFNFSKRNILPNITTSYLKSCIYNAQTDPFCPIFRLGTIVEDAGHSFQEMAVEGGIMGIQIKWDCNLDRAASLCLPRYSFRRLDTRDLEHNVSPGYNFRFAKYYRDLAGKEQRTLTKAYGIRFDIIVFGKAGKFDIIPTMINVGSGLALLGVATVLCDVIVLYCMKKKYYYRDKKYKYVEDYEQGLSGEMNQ
Briefly: Antagonist activity at rat P2X4 receptor expressed in Xenopus laevis oocytes assessed as reduction in ATP-induced channel currents at 100 uM by TEVC electrophysiology assay relative to control. The following applies: Oocyte. The gist of the method:
as §1

On to `O=C(Cn1cnc2c(Cl)ncnc21)c1ccc(Cl)cc1Cl`, for which, in test [1], the inhibition (as a rule, the relative decrease from the control value, in per cent) is “Active”. In test [2], the inhibition turned out to be 63%. The inhibition result in test [3] is “inactive”.
